{"source": "ChEMBL document CHEMBL3784931", "about": "“Synthesis and evaluation of novel angiotensin II receptor 1 antagonists as anti-hypertension drugs” (Bioorg Med Chem, 2016)", "key": {"[1]": {"assay": "Elimination rate constant in Wistar rat brain at 10 mg/kg, po after 0.5 to 72 hrs by HPLC analysis", "type": "ADME, organism-based", "method_in_brief": "(§1)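 Wistar rats were dosed orally and killed by abdominal aorta transection at 0.5, 1, 2, 4, 6, 8, 12, 24, 48 and 72 h. Organs were excised at once, minced and homogenized at 4 °C in normal saline to a 25% (w/v) homogenate. After spinning at 3000 × g, 4 °C, 10 min, supernatants were analysed by HPLC. Values are mean ± SEM, n = 5 per point.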"}, "Liver": {"test_system": "Liver", "assay": "AUC (0 to 72 hrs) in Wistar rat liver at 10 mg/kg, po by HPLC analysis", "type": "ADME, organism-based", "set-up": "time < 72 hr, dose 10 mg/kg, route oral", "settings": "in vivo", "method_in_brief": "as §1"}, "[2]": {"assay": "Acute toxicity in ICR mouse assessed as mortality at 2844.40 mg/kg, ig administered daily for 2 weeks measured during compound dosing", "type": "organism-based", "settings": "in vivo, po, 2844.4 mg/kg", "method_in_brief": "(§2)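 ICR mice, sixty in total, half male and half female, 20 ± 2 g. Intragastric dosing at 1200, 1600, 2133.3, 2844.40, 5056.79 or 6742.38 mg/kg. Animals watched daily over two weeks for survival and physiological abnormalities or untoward reactions. Percent mortality recorded per dose group.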"}, "[3]": {"assay": "Elimination rate constant in Wistar rat lung at 10 mg/kg, po after 0.5 to 72 hrs by HPLC analysis", "type": "ADME, organism-based", "method_in_brief": "as §1"}, "Mus musculus [4]": {"test_system": "Mus musculus", "assay": "Acute toxicity in ICR mouse assessed as skin changes at 1200 mg/kg, ig administered daily for 2 weeks measured during compound dosing", "type": "organism-based", "settings": "in vivo, po, 336 h", "method_in_brief": "as §2"}, "[5]": {"assay": "Acute toxicity in ICR mouse assessed as mortality at 2133.30 mg/kg, ig administered daily for 2 weeks measured during compound dosing", "type": "organism-based", "settings": "in vivo, po, 2133.3 mg/kg", "method_in_brief": "as §2"}, "[6]": {"assay": "Terminal half life in Wistar rat liver at 10 mg/kg, po after 0.5 to 72 hrs by HPLC analysis", "type": "ADME, organism-based", "settings": "read-out: beta t1/2 (converted)", "method_in_brief": "as §1"}, "[7]": {"assay": "Cmax in Wistar rat stomach at 10 mg/kg, po after 0.5 to 72 hrs by HPLC analysis", "type": "ADME, organism-based", "set-up": "dose 10 mg/kg, route oral", "method_in_brief": "as §1"}, "[8]": {"assay": "Tmax in Wistar rat spleen at 10 mg/kg, po after 0.5 to 72 hrs by HPLC analysis", "type": "ADME, organism-based", "method_in_brief": "as §1"}, "Lung": {"test_system": "Lung", "assay": "AUC (0 to 72 hrs) in Wistar rat lung at 10 mg/kg, po by HPLC analysis", "type": "ADME, organism-based", "set-up": "dose 10 mg/kg, time < 72 hr, route oral", "settings": "in vivo", "method_in_brief": "as §1"}, "[9]": {"assay": "Tmax in Wistar rat stomach at 10 mg/kg, po after 0.5 to 72 hrs by HPLC analysis", "type": "ADME, organism-based", "method_in_brief": "as §1"}, "Kidney": {"test_system": "Kidney", "assay": "AUC (0 to 72 hrs) in Wistar rat kidney at 10 mg/kg, po by HPLC analysis", "type": "ADME, organism-based", "set-up": "dose 10 mg/kg, time < 72 hr, route oral", "settings": "in vivo", "method_in_brief": "as §1"}, "[10]": {"assay": "Tmax in Wistar rat brain at 10 mg/kg, po after 0.5 to 72 hrs by HPLC analysis", "type": "ADME, organism-based", "method_in_brief": "as §1"}, "[11]": {"assay": "Tmax in Wistar rat liver at 10 mg/kg, po after 0.5 to 72 hrs by HPLC analysis", "type": "ADME, organism-based", "method_in_brief": "as §1"}, "Rattus norvegicus": {"test_system": "Rattus norvegicus", "assay": "Antihypertensive activity in spontaneous hypertensive rat model assessed as mean blood pressure at 10 mg/kg, po administered for 2 hrs", "type": "functional", "method_in_brief": "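Male SHRs were randomized, n = 6 per group. Compound was suspended in DMSO/oleic acid (1:4) and given by oral gavage; vehicle controls got the same volume of solvent. SBP and DBP were recorded in conscious animals by noninvasive tail-artery manometry. MBP = (SBP − DBP)/3 + DBP. Data are mean ± SEM, with p < 0.05 taken as significant.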"}, "[12]": {"assay": "Cmax in Wistar rat liver at 10 mg/kg, po after 0.5 to 72 hrs by HPLC analysis", "type": "ADME, organism-based", "set-up": "dose 10 mg/kg, route oral", "method_in_brief": "as §1"}, "[13]": {"assay": "Cmax in Wistar rat spleen at 10 mg/kg, po after 0.5 to 72 hrs by HPLC analysis", "type": "ADME, organism-based", "set-up": "dose 10 mg/kg, route oral", "method_in_brief": "as §1"}, "[14]": {"assay": "Tmax in Wistar rat heart at 10 mg/kg, po after 0.5 to 72 hrs by HPLC analysis", "type": "ADME, organism-based", "method_in_brief": "as §1"}, "[15]": {"assay": "Cmax in Wistar rat brain at 10 mg/kg, po after 0.5 to 72 hrs by HPLC analysis", "type": "ADME, organism-based", "set-up": "dose 10 mg/kg, route oral", "method_in_brief": "as §1"}, "Mus musculus [16]": {"test_system": "Mus musculus", "assay": "Acute toxicity in ICR mouse assessed as respiratory movements at 1200 mg/kg, ig administered daily for 2 weeks measured during compound dosing", "type": "organism-based", "settings": "in vivo, po, 336 h", "method_in_brief": "as §2"}, "[17]": {"assay": "AUC (0 to 72 hrs) in Wistar rat plasma at 10 mg/kg, po by HPLC analysis", "type": "ADME, organism-based", "set-up": "dose 10 mg/kg, time < 72 hr, route oral", "method_in_brief": "(§3)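 Wistar rats got an oral dose. Venous blood (0.5 mL) was taken predose and at 0.5, 1, 2, 4, 6, 8, 12, 24, 48 and 72 h, and plasma was spun 4000 × g, 4 °C, 10 min. Samples with internal standard were acetonitrile-precipitated, filtered and run on C18 reverse-phase HPLC with UV detection. Calibration used weighted regression of peak height ratio.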"}, "[18]": {"target": "T1, Type-1 angiotensin II receptor A (Rattus norvegicus, UniProt P25095)", "T1 sequence (P25095 whole entry)": "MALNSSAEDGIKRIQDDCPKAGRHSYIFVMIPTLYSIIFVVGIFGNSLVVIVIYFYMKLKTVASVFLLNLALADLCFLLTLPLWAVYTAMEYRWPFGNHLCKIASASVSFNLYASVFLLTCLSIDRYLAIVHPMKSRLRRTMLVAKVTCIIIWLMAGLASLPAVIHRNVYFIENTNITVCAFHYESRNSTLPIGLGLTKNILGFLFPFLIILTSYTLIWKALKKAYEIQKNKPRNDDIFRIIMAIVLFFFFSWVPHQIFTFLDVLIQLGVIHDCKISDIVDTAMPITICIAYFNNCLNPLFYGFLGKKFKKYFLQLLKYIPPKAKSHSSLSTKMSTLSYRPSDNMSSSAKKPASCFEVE", "assay": "Displacement of [125I]-Ang II from Angiotensin 2 type-1A receptor in rat vascular smooth muscle cells after 150 mins by gamma counting method", "method_in_brief": "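Rat vascular smooth muscle cells (passages 3–6) were seeded at 10⁶ cells/well and grown at 37 °C in 5% CO₂. Nonspecific binding was taken with 1 µM Ang II. Cells were washed three times, lysed 10 min in 0.1 M NaOH, and bound radioactivity was gamma counted.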"}, "[19]": {"assay": "Elimination rate constant in Wistar rat kidney at 10 mg/kg, po after 0.5 to 72 hrs by HPLC analysis", "type": "ADME, organism-based", "method_in_brief": "as §1"}, "[20]": {"assay": "Elimination rate constant in Wistar rat liver at 10 mg/kg, po after 0.5 to 72 hrs by HPLC analysis", "type": "ADME, organism-based", "method_in_brief": "as §1"}, "[21]": {"assay": "Terminal half life in Wistar rat stomach at 10 mg/kg, po after 0.5 to 72 hrs by HPLC analysis", "type": "ADME, organism-based", "settings": "read-out: beta t1/2 (converted)", "method_in_brief": "as §1"}, "Mus musculus [22]": {"test_system": "Mus musculus", "assay": "Acute toxicity in ICR mouse assessed as obvious untoward reaction at 1200 to 6742.38, ig administered daily for 2 weeks during compound dosing", "type": "organism-based", "settings": "in vivo, po, 336 h", "method_in_brief": "as §2"}, "[23]": {"assay": "Terminal half life in Wistar rat spleen at 10 mg/kg, po after 0.5 to 72 hrs by HPLC analysis", "type": "ADME, organism-based", "settings": "read-out: beta t1/2 (converted)", "method_in_brief": "as §1"}, "Heart": {"test_system": "Heart", "assay": "AUC (0 to 72 hrs) in Wistar rat heart at 10 mg/kg, po by HPLC analysis", "type": "ADME, organism-based", "set-up": "time < 72 hr, dose 10 mg/kg, route oral", "settings": "in vivo", "method_in_brief": "as §1"}, "Mus musculus [24]": {"test_system": "Mus musculus", "assay": "Acute toxicity in ICR mouse assessed as mobility at 1200 mg/kg, ig administered daily for 2 weeks measured during compound dosing", "type": "organism-based", "settings": "in vivo, po, 336 h", "method_in_brief": "as §2"}, "[25]": {"assay": "Cmax in Wistar rat plasma at 10 mg/kg, po after 0.5 to 72 hrs by HPLC analysis", "type": "ADME, organism-based", "set-up": "dose 10 mg/kg, route oral", "method_in_brief": "as §3"}}, "data": [{"smiles": "CCCCc1nc(Cl)c(C(=O)O)n1Cc1ccc(-c2ccccc2-c2noc(=O)[nH]2)cc1", "values": [{"measurement": "k el", "setting": "[1]", "value": "1.14e-05", "unit": "s⁻¹"}, {"measurement": "AUC", "setting": "Liver", "value": 260.05, "unit": "ng·h/g"}, {"measurement": "mortality at 336 h", "setting": "[2]", "value": 40, "unit": "%"}, {"measurement": "k el", "setting": "[3]", "value": "1.64e-05", "unit": "s⁻¹"}, {"measurement": "Activity", "setting": "Mus musculus [4]", "value": "Non-toxic"}, {"measurement": "mortality at 336 h", "setting": "[5]", "value": 20, "unit": "%"}, {"measurement": "half-life", "setting": "[6]", "value": 641, "unit": "min"}, {"measurement": "Cmax", "setting": "[7]", "value": 8.91, "unit": "ng/g"}, {"measurement": "Tmax", "setting": "[8]", "value": 4, "unit": "h"}, {"measurement": "AUC", "setting": "Lung", "value": 213.96, "unit": "ng·h/g"}, {"measurement": "Tmax", "setting": "[9]", "value": 30, "unit": "min"}, {"measurement": "AUC", "setting": "Kidney", "value": 202.97, "unit": "ng·h/g"}, {"measurement": "Tmax", "setting": "[10]", "value": 2, "unit": "h"}, {"measurement": "Tmax", "setting": "[11]", "value": 30, "unit": "min"}, {"measurement": "Activity", "setting": "Rattus norvegicus", "value": 41, "unit": "mmHg"}, {"measurement": "Cmax", "setting": "[12]", "value": 9.56, "unit": "ng/g"}, {"measurement": "Cmax", "setting": "[13]", "value": 8.84, "unit": "ng/g"}, {"measurement": "Tmax", "setting": "[14]", "value": 30, "unit": "min"}, {"measurement": "Cmax", "setting": "[15]", "value": 5.8, "unit": "ng/g"}, {"measurement": "Activity", "setting": "Mus musculus [16]", "value": "Non-toxic"}, {"measurement": "AUC(0-t) at 72 h", "setting": "[17]", "value": 296, "unit": "ng·h/mL"}, {"measurement": "IC50", "setting": "[18]", "value": 3.16, "unit": "nM"}, {"measurement": "Ki", "setting": "[18]", "value": 2.29, "unit": "nM"}, {"measurement": "k el", "setting": "[19]", "value": "1.11e-05", "unit": "s⁻¹"}, {"measurement": "k el", "setting": "[20]", "value": "1.94e-05", "unit": "s⁻¹"}, {"measurement": "half-life", "setting": "[21]", "value": 904, "unit": "min"}, {"measurement": "Activity", "setting": "Mus musculus [22]", "value": "Non-toxic"}, {"measurement": "half-life", "setting": "[23]", "value": 524, "unit": "min"}, {"measurement": "AUC", "setting": "Heart", "value": 200.41, "unit": "ng·h/g"}, {"measurement": "Activity", "setting": "Mus musculus [24]", "value": "Non-toxic"}, {"measurement": "Cmax", "setting": "[25]", "value": 10.3, "unit": "ng/mL"}]}]}
